Assay [1] has as its system Escherichia coli. Description: Inhibition of intrinsic ATPase activity of Escherichia coli SecA expressed in Escherichia coli BL21.19 cells assessed as hydrolysis of ATP at 200 uM after 2 hrs by malachite green colorimetric method. In a few lines: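 Single-concentration screen: compound at 200 µM with His-tagged ecSecA at 0.5 µM (50 µg/ml) and 100 µM ATP, 37 °C, 2 h. Buffer was 50 mM Tris–HCl, 50 mM KCl, 5 mM MgCl2, 0.4 mg/ml BSA, pH 8.0. Free Pi was detected with malachite green reagent (20 min rt, absorbance 660 nm).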

Assay [2] in a line: Inhibition of intrinsic ATPase activity of Escherichia coli SecA expressed in Escherichia coli BL21.19 cells assessed as hydrolysis of ATP after 2 hrs by malachite green colorimetric method. In a few lines: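 Recombinant His-tagged ecSecA at 0.5 µM (50 µg/ml) was incubated at 37 °C with 100 µM ATP and compound (0–200 µM) for 2 h. Buffer was 50 mM Tris–HCl, 50 mM KCl, 5 mM MgCl2, 0.4 mg/ml BSA, pH 8.0. Released Pi was read with malachite green (20 min rt, 660 nm). Rates were taken relative to no-compound, and IC50 was fitted by nonlinear regression from three independent experiments.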

Assay [3] in a line: Inhibition of ATPase activity of Escherichia coli SecA expressed in Escherichia coli BL21.19 cells assessed as hydrolysis of ATP after 2 hrs using Dixon plot analysis by malachite green colorimetric method.
The test system of assay [4] is Escherichia coli. Put plainly: Mixed-type inhibition of ATPase activity of Escherichia coli SecA expressed in Escherichia coli BL21.19 cells assessed as hydrolysis of ATP after 2 hrs using MM equation at 25 to 200 uM by malachite green colorimetric method.
Another assay concerns Staphylococcus aureus. Description: Inhibition of intrinsic ATPase activity of Staphylococcus aureus SecA expressed in Escherichia coli BL21.19 cells assessed as hydrolysis of ATP after 2 hrs by malachite green colorimetric method. To be noted: dose or concentration not given here. In a few lines:
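His-tagged saSecA1 at 4 µM (400 µg/ml) was incubated at 28 °C for 2 h with 100 µM ATP. Buffer was 50 mM HEPES, 50 mM KCl, 2 mM MgCl2, 0.4 mg/ml BSA, pH 7.5. Liberated Pi was quantified with malachite green (20 min room temperature, 660 nm).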

SMILES strings stand for the structures. Activity calls are given as the source filed them. No cut-off for these calls is given here.

In the case of `Nc1nc(N2CCOCC2)c2sc(N3CCOCC3)nc2n1`, in the assay with Escherichia coli [1], the result was Active.

A word on the inhibition: it is how much of the control response was suppressed. In the case of `Nc1nc(N2CCN(C(=O)COc3ccc(Cl)cc3)CC2)c2sc(-c3ccc(F)cc3)nc2n1`, in the assay with Escherichia coli [1], the inhibition stood at 50%.

For the compound `Nc1nc(-c2ccc(F)cc2)c2sc(N3CCNCC3)nc2n1`, the inhibition in the assay with Escherichia coli [1] worked out at 35%.

As for `Nc1nc(N2CCOCC2)c2sc(-c3ccc(F)cc3)nc2n1`, in the assay with Escherichia coli [1], the result was Active.

For orientation: IC50 means the concentration that gives 50% inhibition. As a reminder, the Ki is the dissociation constant of the complex between target and ligand, obtained from inhibition or displacement. As to `Nc1nc(-c2ccc(F)cc2)c2sc(N3CCN(C(=O)COc4ccc(Cl)cc4)CC3)nc2n1`, the inhibition with Escherichia coli [1] is 76%. Further, the IC50 in assay [2] worked out at 135 µM. The inhibition constant (Ki) in assay [3] is 60 µM. In addition, the inhibition entry in the assay with Escherichia coli [4] was “Active”.

`COCCNc1nc2nc(N)nc(N3CCOCC3)c2s1`: the outcome in the assay with Escherichia coli [1] was Active.

For `CC(C)(C)OC(=O)N1CCN(c2nc3nc(N)nc(-c4ccc(F)cc4)c3s2)CC1`, the inhibition in the assay with Escherichia coli [1] was determined as 50%.

On to `Nc1nc(N2CCOCC2)c2sc(C#Cc3ccccc3)nc2n1`, for which the result with Escherichia coli [1] was Active. For the same compound, the inhibition in the assay with Staphylococcus aureus is 40%.

Regarding `Nc1nc(N2CCOCC2)c2sc(/C=C/c3ccccc3)nc2n1`, the figures for the inhibition in the assay on Escherichia coli [1] and with Staphylococcus aureus were 70% and 40%, respectively. Also, the IC50 in assay [2] was found to be 197 µM.

As to `Cc1cccc(NC(=O)N2CCN(c3nc4nc(N)nc(-c5ccc(F)cc5)c4s3)CC2)c1`, the inhibition in the assay with Escherichia coli [1] was determined as 50%; in the assay with Staphylococcus aureus it was 40%.

Consider `CC(=O)N1CCN(c2nc(N)nc3nc(-c4ccc(F)cc4)sc23)CC1`, for which the inhibition with Escherichia coli [1] was found to be 50%.

As to `Cc1cccc(NC(=O)N2CCN(c3nc(N)nc4nc(-c5ccc(F)cc5)sc34)CC2)c1`, the inhibition with Staphylococcus aureus worked out at 40%.

Take `COCCNc1nc2nc(N)nc(-c3ccc(F)cc3)c2s1`: the inhibition in the assay with Escherichia coli [1] is 50%.

(Values after ChEMBL document CHEMBL1641421, “Synthesis of novel 5-amino-thiazolo[4,5-d]pyrimidines as E. coli and S. aureus SecA inhibitors” (Bioorg Med Chem, 2011).)
